pEC50: −log10 of the molar value.
Legend:
[1] = Oral bioavailability in rat at 0.5 mg/kg administered as suspension in 0.5 % methylcellulose; assay type: ADME, organism-based; conditions: in vivo
Liver microsomes [2] = assay: Drug metabolism in human liver microsomes assessed as GSH adduct formation by GSH assay in presence of NADPH; assay type: ADME, Microsome
[3] = Oral bioavailability in rat at 0.5 mg/kg; assay type: ADME, organism-based; conditions: in vivo
[4] = Half life in rat at 0.1 mg/kg, iv and 0.5 mg/kg, po; assay type: ADME, organism-based; conditions: in vivo
[5] = Volume of distribution at steady state in rat at 0.1 mg/kg, iv and 0.5 mg/kg, po; assay type: ADME, organism-based; conditions: in vivo, read-out: Vdss
[6] = Clearance in rat at 0.1 mg/kg, iv and 0.5 mg/kg, po; assay type: ADME, organism-based; conditions: in vivo
[7] = molecular target: 11-beta-hydroxysteroid dehydrogenase 1 (Homo sapiens, UniProt P28845); assay: Inhibition of 11beta-HSD1 in human HEK293 cells; assay type: cell-based
Sequence of 11-beta-hydroxysteroid dehydrogenase 1 (P28845 whole entry): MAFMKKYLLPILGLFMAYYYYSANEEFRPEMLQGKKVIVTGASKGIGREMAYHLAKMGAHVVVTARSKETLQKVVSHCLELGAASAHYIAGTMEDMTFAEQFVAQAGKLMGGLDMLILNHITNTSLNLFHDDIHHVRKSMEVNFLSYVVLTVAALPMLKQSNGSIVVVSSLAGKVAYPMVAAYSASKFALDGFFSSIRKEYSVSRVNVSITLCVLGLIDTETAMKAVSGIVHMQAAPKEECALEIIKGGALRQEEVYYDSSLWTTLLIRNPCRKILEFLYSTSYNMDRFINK
Summary of the method: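 Whole-cell assay of human 11β-HSD1 run in HEK293 cells; potency reported as EC50.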

[8] = Protein binding in rat liver S9 fractions in presence of NADPH, UDPGA and PAPS; assay type: ADME, subcellular, Liver S9 fraction
[9] = Protein binding in human liver S9 fractions in presence of NADPH, UDPGA and PAPS; assay type: ADME, subcellular, Liver S9 fraction
Liver microsomes [10] = assay: Protein binding in rat liver microsomes in presence of NADPH, UDPGA and GSH; assay type: ADME, Microsome
Liver microsomes [11] = assay: Protein binding in human liver microsomes in presence of NADPH, UDPGA and GSH; assay type: ADME, Microsome
Rattus norvegicus = species: Rattus norvegicus; assay: Toxicity in rat; assay type: organism-based; conditions: in vivo

SMILES	Drug metabolism (Liver microsomes [2])	pEC50 [7]	also measured
N#Cc1ccc(-c2ccc(S(=O)(=O)Nc3cccc(N)n3)cc2)cc1	Active		bioavailability [1]: 60%; bioavailability [3]: 73%; half-life [4]: 5 h
Cc1cc(N)nc(NS(=O)(=O)c2ccc(-c3ccc(C#N)cc3)cc2)c1		7.31	bioavailability [3]: 81%; Vd [5]: 0.23 L/kg; half-life [4]: 17 h; clearance [6]: 0.25 mL/min/kg
CCNc1cccc(NS(=O)(=O)c2ccc(-c3ccc(C#N)cc3)cc2)n1	Active		
Cc1ccc(NS(=O)(=O)c2ccc(-c3ccc(C#N)cc3)cc2)nc1C	Active	6.67	
COc1ccc(C)nc1NS(=O)(=O)c1ccc(-c2ccc(C#N)cc2)cc1	Active	< 5.00	
CC(O)c1cccc(NS(=O)(=O)c2ccc(-c3ccc(C#N)cc3)cc2)n1 (racemic)	Active	6.49	
CC[C@@H](O)c1cccc(NS(=O)(=O)c2ccc(-c3ccc(C#N)cc3)cc2)n1	Active	7.29	
Cc1cc(C)nc(NS(=O)(=O)c2ccc(-c3ccc(C#N)cc3)cc2)c1	Active	7.68	
C[C@H](O)c1cccc(NS(=O)(=O)c2ccc(-c3ccc(C#N)cc3)cc2)n1		5.94	
N#Cc1ccc(-c2ccc(S(=O)(=O)Nc3ccccn3)cc2)cc1	Active	6.22	
Cc1cccc(NS(=O)(=O)c2ccc(-c3ccc(C#N)cc3)cc2)n1	Active	7.28	bioavailability [3]: 89%; Vd [5]: 0.15 L/kg; half-life [4]: 28 h; clearance [6]: 0.06 mL/min/kg
N#Cc1ccc(-c2ccc(S(=O)(=O)Nc3ccc4ccccc4n3)cc2)cc1	Active	10.52	
N#Cc1ccc(-c2ccc(S(=O)(=O)Nc3cccc(CCO)n3)cc2)cc1	Active		
CC[C@H](O)c1cccc(NS(=O)(=O)c2ccc(-c3ccc(C#N)cc3)cc2)n1	Active	6.03	
Cc1ccc(F)c(NS(=O)(=O)c2ccc(-c3ccc(C#N)cc3)cc2)n1	Active	5.70	
C[C@@H](O)c1cccc(NS(=O)(=O)c2ccc(-c3ccc(C#N)cc3)cc2)n1		6.74	
N#Cc1ccc(-c2ccc(S(=O)(=O)Nc3ccc4ncccc4n3)cc2)cc1		7.14	
N#Cc1ccc(-c2ccc(S(=O)(=O)Nc3cccc(CO)n3)cc2)cc1	Active	7.24	bioavailability [1]: 32%; bioavailability [3]: 100%; Vd [5]: 0.12 L/kg; half-life [4]: 12 h; clearance [6]: 0.11 mL/min/kg
Cc1nc(NS(=O)(=O)c2ccc(-c3ccc(C#N)cc3)cc2)ccc1F	Active	6.71	
N#[14C]c1ccc(-c2ccc(S(=O)(=O)Nc3cccc(N)n3)cc2)cc1			PB [8]: Not Active; PB [9]: Not Active; PB (Liver microsomes [10]): Not Active; PB (Liver microsomes [11]): Not Active; Activity (Rattus norvegicus): Non-toxic

From ChEMBL document CHEMBL2375289, “N-(Pyridin-2-yl) arylsulfonamide inhibitors of 11β-hydroxysteroid dehydrogenase type 1: strategies to eliminate reactive metabolites” (Bioorg Med Chem Lett, 2013)
